# Experimental data pooled from the literature.
# Compare with care: the assays were run in different laboratories.
# Target: Inhibitor of nuclear factor kappa-B kinase subunit epsilon (IKBKE, Homo sapiens, UniProt Q14164)
# One construct used (Q14164 1-716): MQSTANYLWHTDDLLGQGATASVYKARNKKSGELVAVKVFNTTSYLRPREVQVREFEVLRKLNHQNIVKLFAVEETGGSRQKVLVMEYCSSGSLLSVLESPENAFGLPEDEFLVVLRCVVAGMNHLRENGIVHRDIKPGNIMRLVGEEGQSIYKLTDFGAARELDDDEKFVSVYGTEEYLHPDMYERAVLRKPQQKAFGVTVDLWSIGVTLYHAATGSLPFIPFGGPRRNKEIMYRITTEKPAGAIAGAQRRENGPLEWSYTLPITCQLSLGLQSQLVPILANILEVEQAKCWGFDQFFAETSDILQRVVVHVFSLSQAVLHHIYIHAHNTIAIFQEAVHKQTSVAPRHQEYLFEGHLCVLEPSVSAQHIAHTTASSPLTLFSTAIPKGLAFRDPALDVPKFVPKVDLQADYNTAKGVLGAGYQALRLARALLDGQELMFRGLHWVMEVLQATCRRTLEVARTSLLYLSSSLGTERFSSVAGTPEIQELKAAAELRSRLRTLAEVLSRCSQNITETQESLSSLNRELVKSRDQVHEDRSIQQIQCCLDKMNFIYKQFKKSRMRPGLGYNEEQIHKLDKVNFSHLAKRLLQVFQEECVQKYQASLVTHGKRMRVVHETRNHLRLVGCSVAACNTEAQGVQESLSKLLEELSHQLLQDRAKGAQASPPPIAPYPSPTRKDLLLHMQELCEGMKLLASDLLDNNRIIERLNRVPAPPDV
SMILES,read-out,action,technique,tested at,measurement,result
N#CC1(c2ccccn2)CCN(Cc2cc(C(=O)O)c(=O)n3ccccc23)CC1,cell-free assay,,competition with immobilised ligand,1 µM,remaining binding,88%
Cn1cc(-c2cccc(N3CCc4c(sc5c4CC(C)(C)C5)C3=O)c2CO)cc(Nc2ccncn2)c1=O,enzyme activity,inhibitor,,1 µM,inhibition,9%
Cc1nn(C)cc1-c1nc2c(N3CCN(Cc4ccc(Cl)cc4)CC3)c(Cl)cnc2[nH]1,binding,,competition with immobilised ligand,1 µM,remaining binding,100%
Cn1cncc1[C@@](O)(COc1ccc(C#N)cc1-c1ccc(OC(F)(F)F)cc1)c1ccc(C#N)cc1,cell-free assay,,competition with immobilised ligand,1 µM,remaining binding,100%
Cn1cc(-c2cc(F)cc(N3CCn4c(cc5c4CCCC5)C3=O)c2CO)cc(Nc2ccc(N3CCN(C4COC4)CC3)cn2)c1=O,enzyme activity,inhibitor,,0.1 µM,inhibition,12%
O=c1[nH]c2ccccc2n1C1CCN(Cc2ccc(-c3[nH]c4cc5ncnc5cc4nc3-c3ccccc3)cc2)CC1,enzyme activity,,,0.5 µM,remaining activity,91.9%
COc1ncccc1-c1cnn2ccc(N3CCN(C(=O)OC(C)C)CC3)nc12,binding,,competition with immobilised ligand,1 µM,remaining binding,69%
CC(C)(C)c1cc(C=C(C#N)C#N)cc(Br)c1O,enzyme activity,inhibitor,,0.5 µM,remaining activity,86.8%
Nc1ncc(-c2nc(N3CCOCC3)nc(N3CCOCC3)n2)c(C(F)F)n1,binding,,competition with immobilised ligand,10 µM,remaining binding,99%
